Measurements: ChEMBL document CHEMBL2157889, “Design, synthesis and biological evaluation of heterocyclic azoles derivatives containing pyrazine moiety as potential telomerase inhibitors” (Bioorg Med Chem, 2012)

Legend:
HepG2 [1] = experiment: Antiproliferative activity against human HepG2 cells after 48 hrs by MTT method; format: functional, cell-based; details: HepG2, 48 h
[2] = Antiproliferative activity against human SW1116 cells after 48 hrs by MTT method; format: functional, cell-based; details: SW 1116, 48 h
HeLa = experiment: Antiproliferative activity against human HeLa cells after 48 hrs by MTT method; format: functional, cell-based
BGC-823 = experiment: Antiproliferative activity against human BGC823 cells after 48 hrs by MTT method; format: functional, cell-based; details: BGC-823, 48 h
How it was run: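 MTT assay. Cells were seeded at 10⁴ per well and held 24 h at 37 °C with 5% CO₂. […] After 48 h, 5 mg/mL MTT in PBS was added for 4 h. Formazan was dissolved in DMSO and absorbance read at 490 nm.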

[3] = biological target: Telomerase reverse transcriptase (Homo sapiens, UniProt O14746); experiment: Inhibition of telomerase in human HepG2 cells after 24 hrs by TRAP-PCR-ELISA assay; format: cell-based
How it was run: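 Cells in serum/penicillin/streptomycin medium (37 °C, 5% CO₂) were seeded at 5×10⁴ per T25 flask and allowed to adhere. After 24 h treatment, cells were lysed in RIPA buffer on ice for 30 min and spun at 12,000 g for 20 min at 4 °C. For the kit-based TRAP-PCR-ELISA, PCR ran 94 °C 120 s, then 35 cycles of 94/50/72 °C. Product was hybridised to a DIG probe, captured via biotin-streptavidin, detected with peroxidase anti-DIG, and read at 490 nm.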

HepG2 [4] = experiment: Induction of apoptosis in human HepG2 cells after 24 hrs by annexin VeFITC/PI-based flow cytometry; format: functional, cell-based
HepG2 [5] = experiment: Induction of apoptosis in human HepG2 cells assessed as viable cells at 0.25 uM after 24 hrs by annexin VeFITC/PI-based flow cytometry (reference value: 89.18 %); format: functional; details: HepG2, 24 h, read-out: Activity
HepG2 [6] = experiment: Induction of apoptosis in human HepG2 cells assessed as viable cells at 0.5 uM after 24 hrs by annexin VeFITC/PI-based flow cytometry (reference value: 89.18 %); format: functional; details: HepG2, 24 h, read-out: Activity
HepG2 [7] = experiment: Induction of apoptosis in human HepG2 cells assessed as viable cells at 1 uM after 24 hrs by annexin VeFITC/PI-based flow cytometry (reference value: 89.18 %); format: functional; details: HepG2, 24 h, read-out: Activity
HepG2 [8] = experiment: Induction of apoptosis in human HepG2 cells assessed as viable cells at 2 uM after 24 hrs by annexin VeFITC/PI-based flow cytometry (reference value: 89.18 %); format: functional; details: HepG2, 24 h, read-out: Activity
HepG2 [9] = experiment: Induction of apoptosis in human HepG2 cells assessed as early apoptotic cells at 0.25 uM after 24 hrs by annexin VeFITC/PI-based flow cytometry (reference value: 3.28 %); format: functional
HepG2 [10] = experiment: Induction of apoptosis in human HepG2 cells assessed as early apoptotic cells at 0.5 uM after 24 hrs by annexin VeFITC/PI-based flow cytometry (reference value: 3.28 %); format: functional
HepG2 [11] = experiment: Induction of apoptosis in human HepG2 cells assessed as early apoptotic cells at 1 uM after 24 hrs by annexin VeFITC/PI-based flow cytometry (reference value: 3.28 %); format: functional
HepG2 [12] = experiment: Induction of apoptosis in human HepG2 cells assessed as early apoptotic cells at 2 uM after 24 hrs by annexin VeFITC/PI-based flow cytometry (reference value: 3.28 %); format: functional
HepG2 [13] = experiment: Induction of apoptosis in human HepG2 cells assessed as late apoptotic cells at 0.25 uM after 24 hrs by annexin VeFITC/PI-based flow cytometry (reference value: 6.84 %); format: functional
HepG2 [14] = experiment: Induction of apoptosis in human HepG2 cells assessed as late apoptotic cells at 0.5 uM after 24 hrs by annexin VeFITC/PI-based flow cytometry (reference value: 6.84 %); format: functional
HepG2 [15] = experiment: Induction of apoptosis in human HepG2 cells assessed as late apoptotic cells at 1 uM after 24 hrs by annexin VeFITC/PI-based flow cytometry (reference value: 6.84 %); format: functional
HepG2 [16] = experiment: Induction of apoptosis in human HepG2 cells assessed as late apoptotic cells at 2 uM after 24 hrs by annexin VeFITC/PI-based flow cytometry (reference value: 6.84 %); format: functional
HepG2 [17] = experiment: Induction of apoptosis in human HepG2 cells assessed as necrotic cells at 0.25 uM after 24 hrs by annexin VeFITC/PI-based flow cytometry (reference value: 0.7 %); format: functional
HepG2 [18] = experiment: Induction of apoptosis in human HepG2 cells assessed as necrotic cells at 0.5 uM after 24 hrs by annexin VeFITC/PI-based flow cytometry (reference value: 0.7 %); format: functional
HepG2 [19] = experiment: Induction of apoptosis in human HepG2 cells assessed as necrotic cells at 1 uM after 24 hrs by annexin VeFITC/PI-based flow cytometry (reference value: 0.7 %); format: functional
HepG2 [20] = experiment: Induction of apoptosis in human HepG2 cells assessed as necrotic cells at 2 uM after 24 hrs by annexin VeFITC/PI-based flow cytometry (reference value: 0.7 %); format: functional

Sequence of Telomerase reverse transcriptase (O14746 whole entry): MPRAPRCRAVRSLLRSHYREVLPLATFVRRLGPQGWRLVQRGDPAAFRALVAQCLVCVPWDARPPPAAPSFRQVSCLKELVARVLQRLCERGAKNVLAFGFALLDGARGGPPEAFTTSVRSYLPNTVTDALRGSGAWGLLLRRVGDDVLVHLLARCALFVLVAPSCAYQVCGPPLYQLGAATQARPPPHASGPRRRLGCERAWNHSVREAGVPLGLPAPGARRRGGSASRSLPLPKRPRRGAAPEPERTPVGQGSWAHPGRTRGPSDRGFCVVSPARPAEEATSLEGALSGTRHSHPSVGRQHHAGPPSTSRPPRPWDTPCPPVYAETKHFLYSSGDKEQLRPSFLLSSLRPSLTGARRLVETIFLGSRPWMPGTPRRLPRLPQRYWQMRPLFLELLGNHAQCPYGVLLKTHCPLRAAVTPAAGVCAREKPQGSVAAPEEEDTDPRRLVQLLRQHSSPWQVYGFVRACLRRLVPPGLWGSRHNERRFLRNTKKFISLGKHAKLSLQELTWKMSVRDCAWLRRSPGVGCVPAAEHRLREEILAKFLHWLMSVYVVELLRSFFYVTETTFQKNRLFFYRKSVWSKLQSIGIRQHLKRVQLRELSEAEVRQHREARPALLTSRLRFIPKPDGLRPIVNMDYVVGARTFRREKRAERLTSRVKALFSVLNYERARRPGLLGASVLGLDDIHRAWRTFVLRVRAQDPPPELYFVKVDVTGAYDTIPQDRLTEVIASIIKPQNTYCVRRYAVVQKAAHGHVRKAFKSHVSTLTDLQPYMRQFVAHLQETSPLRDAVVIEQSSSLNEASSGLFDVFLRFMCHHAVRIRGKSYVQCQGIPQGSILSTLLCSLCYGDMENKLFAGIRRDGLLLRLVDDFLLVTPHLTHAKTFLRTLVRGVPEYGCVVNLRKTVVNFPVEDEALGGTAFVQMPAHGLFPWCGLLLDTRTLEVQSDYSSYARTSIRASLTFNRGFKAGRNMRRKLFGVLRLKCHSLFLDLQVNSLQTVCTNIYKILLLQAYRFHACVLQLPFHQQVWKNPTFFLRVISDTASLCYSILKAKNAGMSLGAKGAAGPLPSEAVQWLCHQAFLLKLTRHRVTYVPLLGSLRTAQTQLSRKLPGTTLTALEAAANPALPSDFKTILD

Row | Compound | IC50 (HepG2 [1]) [µM] | IC50 [2] [µM] | IC50 (HeLa) [µM] | IC50 (BGC-823) [µM] | IC50 [3] [µM] | other results
1 | Fc1ccc(CSc2nnc(-c3cnccn3)s2)cc1 | 10.1 | 17.1 | > 50 | 29.3 | 12.1 | –
2 | Clc1cccc(CSc2nnc(-c3cnccn3)o2)c1 | 7.5 | 7.88 | 14.6 | 15.8 | 6.38 | –
3 | c1ccc(CSc2nnc(-c3cnccn3)n2-c2ccccc2)cc1 | 17.1 | 15.4 | 35.6 | > 50 | – | –
4 | c1ccc(CSc2nnc(-c3cnccn3)o2)cc1 | 11.2 | 34 | 21.1 | 25 | – | –
5 | Fc1ccc(CSc2nnc(-c3cnccn3)o2)cc1 | 16.5 | 22.7 | 41.6 | > 50 | 17.1 | –
6 | Brc1cccc(CSc2nnc(-c3cnccn3)n2-c2ccccc2)c1 | 10.6 | 5.03 | 9.58 | 18.3 | – | –
7 | Clc1cccc(CSc2nnc(-c3cnccn3)s2)c1 | 7.03 | 12.1 | 29.7 | 14.7 | 3.12 | –
8 | Fc1ccc(CSc2nnc(-c3cnccn3)o2)c(F)c1 | 14.4 | 19.3 | 26.7 | 33 | – | –
9 | Fc1cccc(F)c1CSc1nnc(-c2cnccn2)o1 | 17.1 | 23.8 | > 50 | > 50 | – | –
10 | Fc1ccccc1CSc1nnc(-c2cnccn2)s1 | 9.52 | 6.77 | 32.7 | 18.4 | – | –
11 | Brc1cccc(CSc2nnc(-c3cnccn3)s2)c1 | 1.79 | 5.26 | 5.43 | 16.7 | 1.54 | –
12 | Brc1cccc(CSc2nnc(-c3cnccn3)o2)c1 | 5.79 | 5.06 | 30.3 | 11.5 | 3.59 | –
13 | Clc1ccccc1CSc1nnc(-c2cnccn2)o1 | 12.3 | 15.1 | 23 | 27.7 | – | –
14 | Brc1ccc(CSc2nnc(-c3cnccn3)s2)cc1 | 0.78 | 1.47 | 12.4 | 25.2 | 1.24 | Activity (HepG2 [4]): Dose-dependent effect; viability at 0.25 µM (HepG2 [5]): 85.3%; viability at 0.5 µM (HepG2 [6]): 60.9%; viability at 1 µM (HepG2 [7]): 50.3%; viability at 2 µM (HepG2 [8]): 44.5%; Activity (HepG2 [9]): 4.36%; Activity (HepG2 [10]): 11.48%; Activity (HepG2 [11]): 14.96%; Activity (HepG2 [12]): 17.54%; Activity (HepG2 [13]): 8.62%; Activity (HepG2 [14]): 24.02%; Activity (HepG2 [15]): 30.6%; Activity (HepG2 [16]): 35.16%; Activity (HepG2 [17]): 1.72%; Activity (HepG2 [18]): 3.62%; Activity (HepG2 [19]): 4.18%; Activity (HepG2 [20]): 2.82%
15 | Fc1cccc(F)c1CSc1nnc(-c2cnccn2)s1 | 6.9 | 16.8 | 29.2 | 18.6 | – | –
16 | Clc1ccc(CSc2nnc(-c3cnccn3)s2)cc1 | 6.23 | 4.77 | 18.9 | 13.4 | 7.88 | –
17 | Fc1ccc(CSc2nnc(-c3cnccn3)n2-c2ccccc2)cc1 | 10.1 | 4.12 | 7.3 | 27.2 | 15 | –
18 | Clc1ccc(CSc2nnc(-c3cnccn3)o2)cc1 | 11.5 | 17.3 | 24.6 | 30 | – | –

Row | Compound | IC50 (HepG2 [1]) [µM] | IC50 [2] [µM] | IC50 (HeLa) [µM] | IC50 (BGC-823) [µM] | IC50 [3] [µM] | other results
19 | Brc1ccc(CSc2nnc(-c3cnccn3)o2)cc1 | 13.2 | 14.4 | 21.6 | 25.7 | – | –
20 | Brc1ccccc1CSc1nnc(-c2cnccn2)n1-c1ccccc1 | 11.6 | 19.4 | > 50 | 36.2 | – | –
21 | Brc1ccc(CSc2nnc(-c3cnccn3)n2-c2ccccc2)cc1 | 11.4 | 6.21 | 8.63 | 19.8 | 7.13 | –
22 | CN[C@@H]1C[C@H]2O[C@@](C)([C@@H]1OC)n1c3ccccc3c3c4c(c5c6ccccc6n2c5c31)C(=O)NC4 [STAUROSPORINE] | – | – | – | 6.83 | – | –
23 | Clc1ccc(CSc2nnc(-c3cnccn3)n2-c2ccccc2)cc1 | 15.3 | 12.5 | > 50 | 27.7 | 13.4 | –
24 | Fc1ccccc1CSc1nnc(-c2cnccn2)o1 | 12.5 | 16.8 | 25.3 | 18.2 | – | –
25 | Clc1ccccc1CSc1nnc(-c2cnccn2)n1-c1ccccc1 | 18.8 | 18.1 | > 50 | 34.7 | – | –
26 | Fc1cccc(F)c1CSc1nnc(-c2cnccn2)n1-c1ccccc1 | 22.6 | 24.1 | > 50 | > 50 | 24.2 | –
27 | Fc1ccccc1CSc1nnc(-c2cnccn2)n1-c1ccccc1 | 19.3 | 18.8 | 44.1 | > 50 | 17.6 | –
28 | c1ccc(CSc2nnc(-c3cnccn3)s2)cc1 | 11.3 | 7.88 | 34.4 | 21.2 | – | –
29 | Fc1ccc(CSc2nnc(-c3cnccn3)s2)c(F)c1 | 9.63 | 5.18 | 20.9 | 14.5 | – | –
30 | O=c1[nH]cc(F)c(=O)[nH]1 [FLUOROURACIL] | 1.3 | 2.41 | 3.25 | – | – | –
31 | Clc1ccccc1CSc1nnc(-c2cnccn2)s1 | 10.8 | 7.53 | 28.9 | 20.3 | – | –
32 | Brc1ccccc1CSc1nnc(-c2cnccn2)o1 | 4.22 | 2.46 | 8.89 | 17.6 | 3.55 | –
33 | Brc1ccccc1CSc1nnc(-c2cnccn2)s1 | 9.81 | 6.95 | 21.3 | 18.9 | 3.97 | –
34 | Fc1ccc(CSc2nnc(-c3cnccn3)n2-c2ccccc2)c(F)c1 | 10.4 | 4.65 | 12.5 | 17.8 | – | –
35 | Clc1cccc(CSc2nnc(-c3cnccn3)n2-c2ccccc2)c1 | 19.6 | 6.61 | 13.5 | 20.3 | – | –
